Data on 15 compounds can be found in article PMC6467756 (Journal of medicinal chemistry, 2019).

Entries after “also recorded” stand apart in the source; their conditions may differ. Read-outs that look alike come from different tables or passages of the source.

Data set [1] concerns the target T1, Recombinant human glyoxalase I (GLO1) (Homo sapiens, UniProt Q04760).
T1 sequence (Q04760 2-184 limits assumed): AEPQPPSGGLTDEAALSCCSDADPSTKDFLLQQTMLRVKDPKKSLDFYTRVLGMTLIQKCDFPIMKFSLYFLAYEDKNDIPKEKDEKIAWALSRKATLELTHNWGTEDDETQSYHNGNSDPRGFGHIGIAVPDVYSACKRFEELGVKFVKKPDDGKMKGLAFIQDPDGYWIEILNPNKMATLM
Briefly: Human Glyoxalase 1 enzyme assay. In kind it is biochemical. The settings on record: for GLO1 inhibition compared with 8-MSQ, in words: SAR statement. The essentials:
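Recombinant human GLO1 (40 ng) was preincubated 15–20 min with test compound in 100 mM sodium phosphate, pH 7.0. Substrate was GSH and methylglyoxal (each from 100 mM stock) mixed in buffer and left 20 min at room temperature to form hemithioacetal, then added. DMSO ≤5% final. A240 read every minute for 8 min. Rates were normalized to the uninhibited control (100%) after no-enzyme background subtraction. IC50s were benchmarked against a reference N-hydroxypyridone inhibitor. Library screens used 200 and 50 µM fragment, with a >50% inhibition hit threshold.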

In data set [2] the test system is human GLO1. The following applies: cited from earlier work.
Data set [3] has as its system mice. Briefly: Observational assessment of toxicity after i.p. dosing. In kind it is in vivo.
Data set [4] relates to MG levels in brain. Briefly: Brain methylglyoxal. The settings on record: for MG per mg brain tissue: mice, 30-240 min post-dose, vehicle 1.1 ± 0.3. It is filed as in vivo. The essentials: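 Separate mouse cohort dosed i.p. at 12.5 or 25 mg/kg. Brains collected at 30, 60, 120 and 240 min post-dose, n=3 per time point. Under isoflurane, mice were perfused transcardially with PBS, then brains were weighed, flash-frozen and stored at −80 °C. Tissue was minced, extracted with acetonitrile, bead-homogenized, centrifuged and filtered (2 µm). MG was quantified by LC-MS/MS against an 11-point 5–5000 ng/mL curve spiked into blank brain, expressed per mg wet tissue.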

For data set [5], the system named is FVB/NJ mice. Put plainly: Forced swim test. In kind it is in vivo. The settings on record: 12.5 mg/kg i.p., 120 min before test, p=0.041.
In data set [6] the test system is FVB/NJ mice. Put plainly: Open field test. It is filed as in vivo. The settings on record: 12.5 mg/kg i.p., 90 min after injection, 30 min test. The gist of the method:
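Male and female FVB/NJ mice, 108–148 days old, tested in the light phase, were given 12.5 mg/kg i.p. or vehicle ([…]). After 90 min in the home cage, each was placed centrally in a 43×43×33 cm chamber under dim light inside a sound- and light-attenuating box for 30 min of free exploration. An infrared beam grid tracked distance traveled.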

Take `N#Cc1ccccc1S(=O)(=O)Nc1cccc2cccnc12` [Compound 20, 2-Cyano-N-(quinolin-8-yl)benzenesulfonamide]: the “GLO1 inhibition compared with 8-MSQ, in words” value in data set [1] is “not tolerated”.
Consider `CS(=O)(=O)Nc1ccc(-c2cncnc2)c2cccnc12` [Compound 39, N-(5-(Pyrimidin-5-yl)quinolin-8-yl)methanesulfonamide], for which, in data set [1], the “GLO1 inhibition compared with 8-MSQ, in words” value is on record as “not well tolerated”.
Regarding `O=S(=O)(Nc1cccc2cccnc12)c1ccccn1` [Compound 23, N-(Quinolin-8-yl)pyridine-2-sulfonamide], the “improvement in inhibition relative to 8-MSQ” value in data set [1] (ratio of IC50 values vs 8-MSQ) is on record as ~ 14 fold.
`COc1ccccc1S(=O)(=O)Nc1cccc2cccnc12` [Compound 17, 2-Methoxy-N-(quinolin-8-yl)benzenesulfonamide]: the “GLO1 inhibition compared with 8-MSQ, in words” value in data set [1] is on record as “not tolerated”.
As to `Cc1ccc2cccc(NS(=O)(=O)c3ccccc3)c2n1` [Compound 9, N-(2-Methylquinolin-8-yl)benzenesulfonamide], the “GLO1 inhibition compared with 8-MSQ, in words” value in data set [1] is “slight increase in inhibition”.
Consider `O=c1cc(-c2ccccc2)cc(-c2ccccc2)n1O` [Chugai-1, 1-hydroxy-4,6-diphenylpyridin-2(1H)-one, reference compound], for which the values for the IC50 in data set [2] (value reported in the original literature report) and in data set [1] were 1190 nM and 1900 ± 200 nM, respectively.
In the case of `COCCCn1ccc2cc(-c3cc(-c4ccccc4)cc(=O)n3O)cnc21` [Chugai-3d], in data set [2] (reported by Chugai Pharmaceuticals), the IC50 is 11 nM.
As to `O=S(=O)(Nc1ccc(-c2ccc(Cl)cc2)c2cccnc12)c1ccccn1` [Compound 48, N-(5-(4-Chlorophenyl)quinolin-8-yl)pyridine-2-sulfonamide], in data set [3] (i.p. doses of 50 mg/kg and higher), the observed toxicity result was “visibly toxic”.
On to `CS(=O)(=O)Nc1ccc(N2CCOCC2)c2cccnc12` [Compound 46, N-(5-Morpholinoquinolin-8-yl)methanesulfonamide], for which the “GLO1 inhibition compared with 8-MSQ, in words” value in data set [1] was “not well tolerated”.
Take `CS(=O)(=O)Nc1ccc(N2CCCCC2)c2cccnc12` [Compound 45, N-(5-(Piperidin-1-yl)quinolin-8-yl)methanesulfonamide]: the “GLO1 inhibition compared with 8-MSQ, in words” value in data set [1] is recorded as “not well tolerated”.
On to `CS(=O)(=O)Nc1ccc(-c2ccncc2)c2cccnc12` [Compound 38, N-(5-(Pyridin-4-yl)quinolin-8-yl)methanesulfonamide], for which the “GLO1 inhibition compared with 8-MSQ, in words” value in data set [1] is recorded as “not well tolerated”.
As for `O=S(=O)(Nc1cccc2cccnc12)c1ccccc1` [Compound 8, N-(Quinolin-8-yl)benzenesulfonamide], in data set [1] (ratio of IC50 values vs 8-MSQ), the “improvement in inhibition relative to 8-MSQ” value was 2 fold.
In the case of `CS(=O)(=O)Nc1cccc2cccnc12` [Compound 8-MSQ, N-(Quinolin-8-yl)methanesulfonamide], the “inhibition in second MBP library screening” value in data set [1] (fragment concentration 50 μM) is given as “essentially complete inhibition”.
Consider `COc1cc(CCc2cc(NS(=O)(=O)c3ccccn3)c3ncccc3c2)cc(OC)c1` [Compound 60, N-(6-(3,5-Dimethoxyphenethyl)quinolin-8-yl)pyridine-2-sulfonamide], for which the “increase of MG levels in brain vs vehicle-treated mice” value in data set [4] (12.5 mg/kg i.p., between 30 and 240 min post-dose) is on record as “approximately 11 fold”. In addition, the figures for the “MG per mg brain tissue” value in data set [4] (12.5 mg/kg i.p.) and in data set [4] (25 mg/kg i.p.) were 11.8±4.1 ng/mg of brain tissue and 14.1±3.1 ng/mg of brain tissue, respectively. The “increase in brain MG levels compared to vehicle-treated mice” value in data set [4] (summary statement in discussion) is given as over 10 fold. In data set [5], the “immobility in the FST vs vehicle” value is “reduction in percent immobility; also recorded: significant decrease in the time spent immobile; also recorded: reduced immobility”. In addition, the “observational assessment of toxicity” value in data set [3] (doses up to 100 mg/kg i.p.) is given as “no adverse responses”. The “locomotor activity in open field vs vehicle” value in data set [6] is “no effect”.
Turning to `Cc1ccc2cccc(NS(C)(=O)=O)c2n1` [Compound 7, N-(2-Methylquinolin-8-yl)methanesulfonamide], in data set [1] (ratio of IC50 values vs 8-MSQ), the “loss of affinity compared to 8-MSQ” value is reported as ~ 2 fold.
